# Experimental data from ChEMBL document CHEMBL1275448, “Identification of a novel multidrug efflux pump of Mycobacterium tuberculosis” (2008).
# Assays:
# [1] = tested on: Mycobacterium tuberculosis; assay: Antimicrobial activity against wild-type Mycobacterium bovis BCG by microplate Alamar blue assay; format: functional; details: variant bovis BCG
# In short: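 Whole-cell M. bovis BCG (Institut Pasteur) MABA; mutants carried IS1096::Km insertions. Growth was in Middlebrook 7H9 with 0.2% glycerol, 0.05% Tween 80 and 10% OADC. Final drug ranges: ampicillin 62.5–2,000 μg/ml, vancomycin 1.25–40 μg/ml, streptomycin 0.25–8 μg/ml, chloramphenicol 4–128 μg/ml, tetracycline 0.5–16 μg/ml. MIC was the lowest concentration cutting viability ≥90%, read by fluorescence (ex 530/em 590 nm, room temperature).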
# [2] = tested on: Mycobacterium tuberculosis; assay: Resistance factor, ratio of MIC for Mycobacterium bovis BCG ML1034 to MIC for wild-type Mycobacterium bovis BCG; format: functional, variant bovis BCG
# In short: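 Resistance factor is the MABA MIC for BCG mutant ML1034 divided by the MIC for wild-type BCG. Both MICs were taken as ≥90% viability reduction, read by fluorescence (ex 530/em 590 nm).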
Compound,MIC [1],Ratio [2]
CN[C@H](CC(C)C)C(=O)N[C@H]1C(=O)N[C@@H](CC(N)=O)C(=O)N[C@H]2C(=O)N[C@H]3C(=O)N[C@H](C(=O)N[C@H](C(=O)O)c4cc(O)cc(O)c4-c4cc3ccc4O)[C@H](O)c3ccc(c(Cl)c3)Oc3cc2cc(c3O[C@@H]2O[C@H](CO)[C@@H](O)[C@H](O)[C@H]2O[C@H]2C[C@](C)(N)[C@H](O)[C@H](C)O2)Oc2ccc(cc2Cl)[C@H]1O [VANCOMYCIN],5 µg/mL,4
CC1(C)S[C@@H]2[C@H](NC(=O)[C@H](N)c3ccccc3)C(=O)N2[C@H]1C(=O)O [AMPICILLIN],62.5 µg/mL,32
CN(C)[C@@H]1C(O)=C(C(N)=O)C(=O)[C@@]2(O)C(O)=C3C(=O)c4c(O)cccc4[C@@](C)(O)[C@H]3C[C@@H]12 [TETRACYCLINE],2 µg/mL,>8
CN[C@@H]1[C@H](O[C@H]2[C@H](O[C@H]3[C@H](O)[C@@H](O)[C@H](N=C(N)N)[C@@H](O)[C@@H]3N=C(N)N)O[C@@H](C)[C@]2(O)C=O)O[C@@H](CO)[C@H](O)[C@H]1O [STREPTOMYCIN],0.5 µg/mL,32
O=C(N[C@H](CO)[C@H](O)c1ccc([N+](=O)[O-])cc1)C(Cl)Cl [CHLORAMPHENICOL],8 µg/mL,64
